According to ChEMBL document CHEMBL1151442, “Genetic and phenotypic identification of fusidic acid-resistant mutants with the small-colony-variant phenotype in Staphylococcus aureus” (2007):
Values after ≈ are worked out from the molar mass of the structure shown.

Tests used:
Assay type in all cases: functional
Staphylococcus aureus [1] = assay: Antibacterial activity against kanamycin-resistant Staphylococcus aureus AH379 (SCV-51) harboring TAA stop codon at nucleotide 418 in rplF but gene after 18 to 24 hrs by Etest strip assay
Summary of the method: (§1)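 SCVs of a Rifr 8325-4 derivative were selected on LA with KAN at 8, 16 or 24 μg/ml for 48 h at 37°C. They were purified at the same KAN level and screened on LA plus FA 1 μg/ml.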

Staphylococcus aureus [2] = assay: Antibacterial activity against kanamycin-resistant and fusidic acid-susceptible Staphylococcus aureus AH291 harboring Arg659His mutation in fusA gene after 18 to 24 hrs by Etest strip assay
Summary of the method: (§2)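 Etest MIC: a single colony was suspended in 0.9% NaCl to 0.5 McFarland and swabbed over Mueller-Hinton agar. The strip was applied and plates were incubated at 37°C for 18 to 24 h until an SCV lawn grew.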

Staphylococcus aureus [3] = assay: Antibacterial activity against kanamycin-resistant Staphylococcus aureus AH333 (SCV-5) harboring TAA stop codon at nucleotide 249 in rplF but gene after 18 to 24 hrs by Etest strip assay; summary of the method: as §1
Staphylococcus aureus [4] = assay: Antibacterial activity against kanamycin-resistant Staphylococcus aureus AH370 (SCV-42) harboring TAA stop codon at nucleotide 229 in rplF gene after 18 to 24 hrs by Etest strip assay; summary of the method: as §1
Staphylococcus aureus [5] = assay: Antibacterial activity against kanamycin-resistant and fusidic acid-susceptible Staphylococcus aureus AH290 harboring duplication mutation at nucleotide 202-293 in rplF gene after 18 to 24 hrs by Etest strip assay; summary of the method: as §2
Staphylococcus aureus [6] = assay: Antibacterial activity against fusidic acid-resistant Staphylococcus aureus AH202 harboring CTG start codon at nucleotide 1 in rplF gene after 18 to 24 hrs by Etest strip assay
Summary of the method: (§3)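 Mutants of lab strain 8325-4 were selected on LA with FA 2 μg/ml for 48 h at 37°C and purified on selective medium. For the MIC, one colony was suspended in 0.9% NaCl to 0.5 McFarland and swabbed onto Mueller-Hinton agar. An Etest strip was applied and plates were incubated at 37°C for 18–24 h until the lawn was evident.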

Staphylococcus aureus [7] = assay: Antibacterial activity against kanamycin-resistant Staphylococcus aureus AH351 (SCV-23) harboring -4 frameshift mutation at nucleotide 45-48 in rplF gene after 18 to 24 hrs by Etest strip assay; summary of the method: as §1
Staphylococcus aureus [8] = assay: Antibacterial activity against kanamycin-resistant Staphylococcus aureus AH362 (SCV-34) harboring TAA stop codon at nucleotide 282 in rplF gene after 18 to 24 hrs by Etest strip assay; summary of the method: as §1
Staphylococcus aureus [9] = assay: Antibacterial activity against kanamycin-resistant Staphylococcus aureus AH392 (SCV-64) harboring -1 frameshift mutation at nucleotide 383 in rplF gene after 18 to 24 hrs by Etest strip assay; summary of the method: as §2
Staphylococcus aureus [10] = assay: Antibacterial activity against kanamycin-resistant Staphylococcus aureus AH366 (SCV-38) harboring Pro114His mutation in fusA gene after 18 to 24 hrs by Etest strip assay; summary of the method: as §1
Staphylococcus aureus [11] = assay: Antibacterial activity against kanamycin-resistant Staphylococcus aureus AH360 (SCV-32) harboring ATA start codon at nucleotide 3 in rplF gene after 18 to 24 hrs by Etest strip assay; summary of the method: as §1
Staphylococcus aureus [12] = assay: Antibacterial activity against kanamycin-resistant Staphylococcus aureus AH380 (SCV-52) harboring -1 frameshift mutation at nucleotide 158 in rplF gene after 18 to 24 hrs by Etest strip assay; summary of the method: as §1
Staphylococcus aureus [13] = assay: Antibacterial activity against kanamycin-resistant Staphylococcus aureus AH349 (SCV-21) harboring -1 frameshift mutation at nucleotide 404 in rplF gene after 18 to 24 hrs by Etest strip assay; summary of the method: as §1
Staphylococcus aureus [14] = assay: Antibacterial activity against kanamycin-resistant Staphylococcus aureus AH331 (SCV-3) harboring Arg659His mutation in fusA gene after 18 to 24 hrs by Etest strip assay; summary of the method: as §1
Staphylococcus aureus [15] = assay: Antibacterial activity against kanamycin-resistant and fusidic acid-susceptible Staphylococcus aureus AH417 harboring -1 frameshift mutation at nucleotide 422 in rplF gene after 18 to 24 hrs by Etest strip assay; summary of the method: as §2
Staphylococcus aureus [16] = assay: Antibacterial activity against kanamycin-resistant and fusidic acid-susceptible Staphylococcus aureus AH422 harboring +2 frameshift mutation at nucleotide 222 in rplF gene after 18 to 24 hrs by Etest strip assay; summary of the method: as §2
Staphylococcus aureus [17] = assay: Antibacterial activity against fusidic acid-resistant Staphylococcus aureus AH187 harboring His457Tyr mutation in fusA gene after 18 to 24 hrs by Etest strip assay; summary of the method: as §3
Staphylococcus aureus [18] = assay: Antibacterial activity against kanamycin-resistant Staphylococcus aureus AH358 (SCV-30) harboring -1 frameshift mutation at nucleotide 423 in rplF gene after 18 to 24 hrs by Etest strip assay; summary of the method: as §1
Staphylococcus aureus [19] = assay: Antibacterial activity against kanamycin-susceptible wild type Staphylococcus aureus AH001 after 18 to 24 hrs by Etest strip assay
Summary of the method: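 The inoculum was a single colony suspended in 0.9% NaCl to 0.5 McFarland and swabbed over a Mueller-Hinton agar plate. An Etest gradient strip was then applied, and the plate was incubated at 37°C for 18 to 24 h until lawn growth was evident. MIC was read from the strip following the manufacturer's instructions.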

Staphylococcus aureus [20] = assay: Antibacterial activity against fusidic acid-resistant Staphylococcus aureus AH209 harboring deletion of nucleotide 404-427 in rplF gene after 18 to 24 hrs by Etest strip assay; summary of the method: as §3
Staphylococcus aureus [21] = assay: Antibacterial activity against kanamycin-resistant Staphylococcus aureus AH347 (SCV-19) harboring Arg659Ser mutation in fusA gene after 18 to 24 hrs by Etest strip assay; summary of the method: as §1
Staphylococcus aureus [22] = assay: Antibacterial activity against kanamycin-resistant and fusidic acid-susceptible Staphylococcus aureus AH288 harboring Gly617Asp mutation in fusA gene after 18 to 24 hrs by Etest strip assay; summary of the method: as §2
Staphylococcus aureus [23] = assay: Antibacterial activity against kanamycin-resistant Staphylococcus aureus AH336 (SCV-8) harboring His438Asn mutation in fusA gene after 18 to 24 hrs by Etest strip assay; summary of the method: as §1
Staphylococcus aureus [24] = assay: Antibacterial activity against kanamycin-resistant Staphylococcus aureus AH330 (SCV-2) harboring -1 frameshift mutation at nucleotide 423 in rplF gene after 18 to 24 hrs by Etest strip assay; summary of the method: as §1
Staphylococcus aureus [25] = assay: Antibacterial activity against fusidic acid-resistant Staphylococcus aureus AH197 harboring Leu456Phe mutation in fusA gene after 18 to 24 hrs by Etest strip assay; summary of the method: as §3
Staphylococcus aureus [26] = assay: Antibacterial activity against kanamycin-resistant Staphylococcus aureus AH340 (SCV-12) harboring Gly617Asp mutation in fusA gene after 18 to 24 hrs by Etest strip assay; summary of the method: as §1
Staphylococcus aureus [27] = assay: Antibacterial activity against kanamycin-resistant Staphylococcus aureus AH346 (SCV-18) harboring -1 frameshift mutation at nucleotide 238 in rplF gene after 18 to 24 hrs by Etest strip assay; summary of the method: as §1
Staphylococcus aureus [28] = assay: Antibacterial activity against fusidic acid-resistant Staphylococcus aureus AH196 harboring Pro406Leu mutation in fusA gene after 18 to 24 hrs by Etest strip assay; summary of the method: as §3
Staphylococcus aureus [29] = assay: Antibacterial activity against kanamycin-resistant Staphylococcus aureus AH367 (SCV-39) harboring Gly664Ser mutation in fusA gene after 18 to 24 hrs by Etest strip assay; summary of the method: as §1
Staphylococcus aureus [30] = assay: Ratio of MIC for kanamycin-resistant Staphylococcus aureus harboring mutations in FusA gene to MIC for wild type kanamycin-susceptible Staphylococcus aureus AH001
Staphylococcus aureus [31] = assay: Antibacterial activity against fusidic acid-resistant Staphylococcus aureus AH207 harboring Thr385Asn mutation in fusA gene after 18 to 24 hrs by Etest strip assay; summary of the method: as §3

Row | SMILES | MIC (Staphylococcus aureus [1]) [µg/mL] | MIC (Staphylococcus aureus [2]) [µg/mL] | MIC (Staphylococcus aureus [3]) [µg/mL] | MIC (Staphylococcus aureus [4]) [µg/mL] | MIC (Staphylococcus aureus [5]) [µg/mL] | MIC (Staphylococcus aureus [6]) [µg/mL] | MIC (Staphylococcus aureus [7]) [µg/mL] | MIC (Staphylococcus aureus [8]) [µg/mL] | MIC (Staphylococcus aureus [9]) [µg/mL] | MIC (Staphylococcus aureus [10]) [µg/mL] | MIC (Staphylococcus aureus [11]) [µg/mL] | MIC (Staphylococcus aureus [12]) [µg/mL] | MIC (Staphylococcus aureus [13]) [µg/mL] | MIC (Staphylococcus aureus [14]) [µg/mL] | MIC (Staphylococcus aureus [15]) [µg/mL] | MIC (Staphylococcus aureus [16]) [µg/mL] | MIC (Staphylococcus aureus [17]) [µg/mL] | MIC (Staphylococcus aureus [18]) [µg/mL] | MIC (Staphylococcus aureus [19]) [µg/mL] | MIC (Staphylococcus aureus [20]) [µg/mL] | also measured
1 | CC(=O)O[C@H]1C[C@@]2(C)[C@@H](C[C@@H](O)[C@H]3[C@@]4(C)CC[C@@H](O)[C@@H](C)[C@@H]4CC[C@@]32C)/C1=C(\CCC=C(C)C)C(=O)O [FUSIDIC ACID] | 6 (≈ 11.6 µM) | 4 (≈ 7.74 µM) | 12 (≈ 23.2 µM) | 8 (≈ 15.5 µM) | 8 (≈ 15.5 µM) | 4 (≈ 7.74 µM) | 16 | 12 (≈ 23.2 µM) | 4 | 12 (≈ 23.2 µM) | 24 (≈ 46.4 µM) | 6 | 4 | 8 (≈ 15.5 µM) | 24 | 12 | 96 (≈ 186 µM) | 12 | 0.125 (≈ 0.242 µM) | 4 (≈ 7.74 µM) | MIC (Staphylococcus aureus [21]): 12 µg/mL (≈ 23.2 µM); MIC (Staphylococcus aureus [22]): 6 µg/mL (≈ 11.6 µM); MIC (Staphylococcus aureus [23]): 8 µg/mL (≈ 15.5 µM); MIC (Staphylococcus aureus [24]): 12 µg/mL; MIC (Staphylococcus aureus [25]): 4 µg/mL (≈ 7.74 µM); MIC (Staphylococcus aureus [26]): 4 µg/mL (≈ 7.74 µM); MIC (Staphylococcus aureus [27]): 8 µg/mL; MIC (Staphylococcus aureus [28]): 6 µg/mL (≈ 11.6 µM); MIC (Staphylococcus aureus [29]): 12 µg/mL (≈ 23.2 µM); fold change (FC) (Staphylococcus aureus [30]): 32; MIC (Staphylococcus aureus [31]): 4 µg/mL (≈ 7.74 µM)
2 | NC[C@H]1O[C@H](O[C@H]2[C@H](O)[C@@H](O[C@H]3O[C@H](CO)[C@@H](O)[C@H](N)[C@H]3O)[C@H](N)C[C@@H]2N)[C@H](O)[C@@H](O)[C@@H]1O [KANAMYCIN] | 12 (≈ 24.8 µM) | 24 (≈ 49.5 µM) | 8 (≈ 16.5 µM) | 8 (≈ 16.5 µM) | 256 (≈ 528 µM) | 8 (≈ 16.5 µM) | 64 | 128 (≈ 264 µM) | 12 | 12 (≈ 24.8 µM) | 96 (≈ 198 µM) | 4 | 16 | 16 (≈ 33 µM) | 256 | 128 | 3 (≈ 6.19 µM) | 48 | 1.5 (≈ 3.1 µM) | 8 (≈ 16.5 µM) | MIC (Staphylococcus aureus [21]): 12 µg/mL (≈ 24.8 µM); MIC (Staphylococcus aureus [22]): 16 µg/mL (≈ 33 µM); MIC (Staphylococcus aureus [23]): 16 µg/mL (≈ 33 µM); MIC (Staphylococcus aureus [24]): 128 µg/mL; MIC (Staphylococcus aureus [25]): 6 µg/mL (≈ 12.4 µM); MIC (Staphylococcus aureus [26]): 12 µg/mL (≈ 24.8 µM); MIC (Staphylococcus aureus [27]): 8 µg/mL; MIC (Staphylococcus aureus [28]): 3 µg/mL (≈ 6.19 µM); MIC (Staphylococcus aureus [29]): 12 µg/mL (≈ 24.8 µM); fold change (FC) (Staphylococcus aureus [30]): 3; MIC (Staphylococcus aureus [31]): 3 µg/mL (≈ 6.19 µM)
3 | CN[C@@H]1[C@H](O[C@H]2[C@H](O[C@H]3[C@H](O)[C@@H](O)[C@H](N=C(N)N)[C@@H](O)[C@@H]3N=C(N)N)O[C@@H](C)[C@]2(O)C=O)O[C@@H](CO)[C@H](O)[C@H]1O [STREPTOMYCIN] | 16 (≈ 27.5 µM) | 24 (≈ 41.3 µM) | 24 (≈ 41.3 µM) | 24 (≈ 41.3 µM) | 64 (≈ 110 µM) | 16 (≈ 27.5 µM) | 256 | 256 (≈ 440 µM) | 16 | 24 (≈ 41.3 µM) | 192 (≈ 330 µM) | 24 | 64 | 24 (≈ 41.3 µM) | 256 | 32 | 6 (≈ 10.3 µM) | 64 | 3 (≈ 5.16 µM) | 16 (≈ 27.5 µM) | MIC (Staphylococcus aureus [21]): 32 µg/mL (≈ 55 µM); MIC (Staphylococcus aureus [22]): 32 µg/mL (≈ 55 µM); MIC (Staphylococcus aureus [23]): 12 µg/mL (≈ 20.6 µM); MIC (Staphylococcus aureus [24]): 96 µg/mL; MIC (Staphylococcus aureus [25]): 8 µg/mL (≈ 13.8 µM); MIC (Staphylococcus aureus [26]): 24 µg/mL (≈ 41.3 µM); MIC (Staphylococcus aureus [27]): 24 µg/mL; MIC (Staphylococcus aureus [28]): 8 µg/mL (≈ 13.8 µM); MIC (Staphylococcus aureus [29]): 16 µg/mL (≈ 27.5 µM); fold change (FC) (Staphylococcus aureus [30]): 3; MIC (Staphylococcus aureus [31]): 12 µg/mL (≈ 20.6 µM)
